Laboratory results reported in PubChem BioAssay AID624431 (The Scripps Research Institute Molecular Screening Center, 2012).
This is one part of the list. Unmarked numbers belong to inactive results. Active and inactive are the calls of the source.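 The calls were made as follows: active = mean inhibition over triplicates exceeds the hit threshold derived for the earlier primary screening run (cut at about 25% in these data); inactive = the rest.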

Molecular target: Arf-GAP with SH3 domain, ANK repeat and PH domain-containing protein 1 (Homo sapiens) (UniProt Q9ULH1)
Sequence (Q9ULH1 325-724 limits assumed): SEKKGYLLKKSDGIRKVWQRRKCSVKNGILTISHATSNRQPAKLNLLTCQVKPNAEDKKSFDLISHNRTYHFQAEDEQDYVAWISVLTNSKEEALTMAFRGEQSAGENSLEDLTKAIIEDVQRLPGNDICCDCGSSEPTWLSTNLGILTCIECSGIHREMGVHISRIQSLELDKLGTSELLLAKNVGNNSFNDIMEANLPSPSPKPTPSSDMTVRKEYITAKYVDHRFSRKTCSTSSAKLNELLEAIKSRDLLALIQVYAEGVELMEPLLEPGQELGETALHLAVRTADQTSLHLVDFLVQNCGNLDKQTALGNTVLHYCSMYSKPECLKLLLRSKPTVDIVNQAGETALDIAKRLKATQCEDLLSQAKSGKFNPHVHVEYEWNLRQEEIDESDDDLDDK
Assay: blockers of ASAP1-stimulated Arf1 GTP hydrolysis – biochemical, fluorescence polarization, human, triplicate, confirmation (AID 624431)
Settings: ASAP1-stimulated Arf1 GTPase, GDP fluorescence polarization; at 16.5 µM; hits give high values
In short: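 Medium: HEPES-based assay buffer at pH 7.5; System: purified ASAP1 fragment 325-724; Reagent: Arf1 Δ17-GTP substrate; Read-out basis: % inhibition vs no-ASAP1 controls; Times: 20-min ASAP1–compound and 120-min Arf1-GTP steps at 25 °C, 60-min tracer; Detection: FP readout via GDP Alexa 633 tracer displacement from antibody.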

Row | SMILES | inhibition
1 | COc1ccc(/C=N/Nc2ncnc3sc4c(c23)CCCC4)cc1O | 26.2% (active)
2 | OCCNc1nc(Nc2ccc(Cl)c(Cl)c2)nc2ccccc12 | 26.6% (active)
3 | Cc1ccc2nc(SCC(=O)N3CC(C)OC(C)C3)nc(=O)n2c1 (stereo unspecified) | 54.1% (active)
4 | CC(=O)Nc1cc(-c2ccc(N3CCN(C)CC3)cc2)cn2c(-c3ccc(F)cc3)cnc12 | 40.5% (active)
5 | O=c1/c(=C/c2ccc(CNS(=O)(=O)c3ccccc3)o2)sc2n1CCN=2 | -9.13%
6 | N#Cc1cc([N+](=O)[O-])ccc1Oc1cccc(/C=N/NC(=O)c2ccc(Cl)cc2)c1 | 31.5% (active)
